Experimental data as given in ChEMBL document CHEMBL4354861, “Re-Evaluating the Mechanism of Action of α,β-Unsaturated Carbonyl DUB Inhibitors b-AP15 and VLX1570: A Paradigmatic Example of Unspecific Protein Cross-linking with Michael Acceptor Motif-Containing Drugs” (J Med Chem, 2020).
Active and inactive are the calls of the source. The calls are words filed in the database; no cut-off is given here.

How the values were obtained:
Ataxin-3 (Homo sapiens) = Ataxin-3 (Homo sapiens) (UniProt P54252); assay: Inhibition of human recombinant Ataxin-3 assessed as reduction in cleavage of luminescent substrate Ub-AML at 100 uM
Method in brief: (§1)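 Purified recombinant DUBs assayed with Ub-AML as luminescent substrate, using the Glo reagent protocol and read on a microplate luminometer.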

[1] = biological target: T1, Ubiquitin carboxyl-terminal hydrolase isozyme L5 (Homo sapiens) (UniProt Q9Y5K5); assay: Inhibition of UCH-37 in intact human HeLa cells assessed as induction of formation of high molecular weight complexes with USP14 at 10 uM incubated for 2 hrs in presence of dithiothreitol by immunoblot analysis; assay type: cell-based
T1 sequence (whole entry): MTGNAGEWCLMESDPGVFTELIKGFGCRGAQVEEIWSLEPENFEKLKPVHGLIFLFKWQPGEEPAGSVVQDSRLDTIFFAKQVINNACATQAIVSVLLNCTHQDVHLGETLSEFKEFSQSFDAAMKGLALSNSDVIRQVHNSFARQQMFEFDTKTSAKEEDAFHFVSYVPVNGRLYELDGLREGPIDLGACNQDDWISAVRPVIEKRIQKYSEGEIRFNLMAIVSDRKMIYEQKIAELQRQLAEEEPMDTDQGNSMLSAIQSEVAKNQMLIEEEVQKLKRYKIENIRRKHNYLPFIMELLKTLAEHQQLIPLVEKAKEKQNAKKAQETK
Method in brief: (§2)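 Intact HeLa cells (DMEM, 10% FBS, about 80% confluent) treated 2 h with vehicle or 10 μM compound, with or without 10 mM DTT or 10 mM GSH. Cells washed in cold PBS and lysed in RIPA with protease and phosphatase inhibitors. High-MW species detected by SDS-PAGE immunoblot; shorter exposures served as loading control.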

[2] = biological target: Ubiquitin carboxyl-terminal hydrolase 14 (Homo sapiens) (UniProt P54578); assay: Inhibition of USP14 in intact human HeLa cells assessed as induction of formation of high molecular weight complexes with USP14 at 10 uM in presence of dithiothreitol incubated for 2 hrs by immunoblot analysis; assay type: cell-based; method in brief: as §2
[3] = biological target: Ubiquitin carboxyl-terminal hydrolase 14 (Homo sapiens) (UniProt P54578); assay: Inhibition of USP14 in human HeLa crude cell extracts assessed as induction of formation of high molecular weight complexes with USP14 at 10 uM incubated for 2 hrs in presence of dithiothreitol by immunoblot analysis; assay type: cell-free
HUVEC = assay: Cytotoxicity in human HUVEC cells assessed as reduction in cell viability incubated for 72 hrs Cell-titer Glo reagent based assay
Method in brief: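 Endothelial HUVECs (EGM-2, 10% FBS) exposed to compound for 72 h, n=6. Viability read as CellTiter Glo luminescence and IC50 derived.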

[4] = biological target: T2, Ubiquitin carboxyl-terminal hydrolase 28 (Homo sapiens) (UniProt Q96RU2); assay: Inhibition of USP28 in human HeLa cell extracts assessed as inhibition of HA-Ub-C2Br probe labeling at 1 to 100 uM incubated for 30 mins by immunoblot analysis; assay type: cell-free
T2 sequence (whole entry): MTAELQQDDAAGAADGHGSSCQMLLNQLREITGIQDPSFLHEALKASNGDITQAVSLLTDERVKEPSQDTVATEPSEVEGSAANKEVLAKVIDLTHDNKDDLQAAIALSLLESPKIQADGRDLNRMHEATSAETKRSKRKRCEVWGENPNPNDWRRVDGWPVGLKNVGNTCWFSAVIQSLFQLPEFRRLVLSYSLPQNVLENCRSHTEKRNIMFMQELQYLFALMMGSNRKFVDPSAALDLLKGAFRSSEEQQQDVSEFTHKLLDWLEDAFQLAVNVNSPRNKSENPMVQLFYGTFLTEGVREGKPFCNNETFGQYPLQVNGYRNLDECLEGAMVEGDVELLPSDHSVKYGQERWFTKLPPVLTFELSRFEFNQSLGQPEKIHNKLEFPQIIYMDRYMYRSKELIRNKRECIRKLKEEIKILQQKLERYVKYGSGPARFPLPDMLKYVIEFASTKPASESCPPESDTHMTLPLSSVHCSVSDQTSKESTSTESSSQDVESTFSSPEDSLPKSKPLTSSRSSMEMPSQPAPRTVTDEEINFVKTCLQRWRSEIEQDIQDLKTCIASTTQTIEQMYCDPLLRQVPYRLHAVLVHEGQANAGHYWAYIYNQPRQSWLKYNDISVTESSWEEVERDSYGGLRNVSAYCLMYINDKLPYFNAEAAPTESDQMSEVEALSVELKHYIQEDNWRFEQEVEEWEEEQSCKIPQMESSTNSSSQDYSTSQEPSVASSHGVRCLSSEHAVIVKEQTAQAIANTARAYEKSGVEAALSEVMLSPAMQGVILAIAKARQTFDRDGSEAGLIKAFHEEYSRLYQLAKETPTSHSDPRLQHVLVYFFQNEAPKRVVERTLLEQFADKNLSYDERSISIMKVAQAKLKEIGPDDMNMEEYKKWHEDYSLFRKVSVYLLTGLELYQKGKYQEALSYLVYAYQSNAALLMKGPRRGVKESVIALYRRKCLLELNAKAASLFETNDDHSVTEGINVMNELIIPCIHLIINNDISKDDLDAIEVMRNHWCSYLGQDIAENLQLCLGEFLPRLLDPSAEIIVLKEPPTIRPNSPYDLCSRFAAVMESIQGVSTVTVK

[5] = biological target: Ubiquitin carboxyl-terminal hydrolase 8 (Homo sapiens) (UniProt P40818); assay: Inhibition of N-terminal His6-tagged full length recombinant human USP8 assessed as reduction in cleavage of luminescent substrate Ub-AML at 100 uM; method in brief: as §1
HeLa [6] = assay: Inhibition of deubiquitinase in human HeLa cell extracts assessed as induction of accumulation of high molecular weight ubiquitylated proteins at 10 uM incubated for 2 hrs in presence of GSH by immunoblot analysis; assay type: cell-free
HeLa [7] = assay: Inhibition of deubiquitinase in human HeLa cell extracts assessed as induction of accumulation of high molecular weight ubiquitylated proteins at 10 uM incubated for 2 hrs in presence of DTT by immunoblot analysis; assay type: cell-free
[8] = biological target: T1, Ubiquitin carboxyl-terminal hydrolase isozyme L5 (Homo sapiens); assay: Inhibition of UCH-37 in human HeLa crude cell extracts assessed as induction of formation of high molecular weight complexes with […] at 10 uM incubated for 2 hrs in presence of glutathione by immunoblot analysis; assay type: cell-free
[9] = biological target: T1, Ubiquitin carboxyl-terminal hydrolase isozyme L5 (Homo sapiens); assay: Inhibition of UCH-37 in intact human HeLa cells assessed as induction of formation of high molecular weight complexes with USP14 at 10 uM incubated for 2 hrs by immunoblot analysis; assay type: cell-based; method in brief: as §2
[10] = biological target: T1, Ubiquitin carboxyl-terminal hydrolase isozyme L5 (Homo sapiens); assay: Inhibition of UCH-37 in human HeLa crude cell extracts assessed as induction of formation of high molecular weight complexes with […] at 10 uM incubated for 2 hrs by immunoblot analysis; assay type: cell-free
HeLa [11] = assay: Inhibition of deubiquitinase in human HeLa cell extracts assessed as increase in high molecular weight protein complexes at 10 uM incubated for 2 hrs by SDS-PAGE and Coomassie Blue staining based method; assay type: cell-free
[12] = biological target: Ubiquitin carboxyl-terminal hydrolase 14 (Homo sapiens) (UniProt P54578); assay: Inhibition of USP14 in human HeLa crude cell extracts assessed as induction of formation of high molecular weight complexes with USP14 at 10 uM incubated for 2 hrs in presence of glutathione by immunoblot analysis; assay type: cell-free
HeLa [13] = assay: Inhibition of deubiquitinase in human HeLa cell extracts assessed as induction of accumulation of high molecular weight mTOR proteins at 10 uM incubated for 2 hrs by immunoblot analysis; assay type: cell-free

Ubiquitin carboxyl-terminal hydrolase 14 (Homo sapiens), sequence (P54578 whole entry): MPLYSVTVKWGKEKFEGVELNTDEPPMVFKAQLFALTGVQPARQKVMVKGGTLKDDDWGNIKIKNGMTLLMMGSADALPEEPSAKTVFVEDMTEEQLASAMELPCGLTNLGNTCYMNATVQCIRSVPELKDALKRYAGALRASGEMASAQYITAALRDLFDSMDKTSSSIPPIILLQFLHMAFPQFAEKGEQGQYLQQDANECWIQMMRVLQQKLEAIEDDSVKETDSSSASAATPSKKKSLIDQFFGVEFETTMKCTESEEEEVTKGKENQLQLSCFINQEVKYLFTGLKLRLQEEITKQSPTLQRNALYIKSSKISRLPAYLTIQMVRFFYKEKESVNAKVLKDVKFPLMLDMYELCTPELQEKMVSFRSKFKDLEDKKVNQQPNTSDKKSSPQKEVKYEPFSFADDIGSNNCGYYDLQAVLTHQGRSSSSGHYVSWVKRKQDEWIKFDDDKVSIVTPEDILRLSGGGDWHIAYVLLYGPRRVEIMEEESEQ
Ataxin-3 (Homo sapiens), sequence (P54252 whole entry): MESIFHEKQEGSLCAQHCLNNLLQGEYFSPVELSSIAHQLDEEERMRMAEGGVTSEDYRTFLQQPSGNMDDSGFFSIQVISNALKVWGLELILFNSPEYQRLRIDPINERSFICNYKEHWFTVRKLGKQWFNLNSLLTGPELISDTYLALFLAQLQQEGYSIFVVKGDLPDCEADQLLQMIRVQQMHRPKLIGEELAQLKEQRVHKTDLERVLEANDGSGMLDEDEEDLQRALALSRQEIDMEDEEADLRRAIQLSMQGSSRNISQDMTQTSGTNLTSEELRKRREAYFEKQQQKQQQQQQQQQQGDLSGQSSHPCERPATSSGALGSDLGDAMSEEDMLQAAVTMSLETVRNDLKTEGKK
Ubiquitin carboxyl-terminal hydrolase 8 (Homo sapiens), sequence (P40818 whole entry): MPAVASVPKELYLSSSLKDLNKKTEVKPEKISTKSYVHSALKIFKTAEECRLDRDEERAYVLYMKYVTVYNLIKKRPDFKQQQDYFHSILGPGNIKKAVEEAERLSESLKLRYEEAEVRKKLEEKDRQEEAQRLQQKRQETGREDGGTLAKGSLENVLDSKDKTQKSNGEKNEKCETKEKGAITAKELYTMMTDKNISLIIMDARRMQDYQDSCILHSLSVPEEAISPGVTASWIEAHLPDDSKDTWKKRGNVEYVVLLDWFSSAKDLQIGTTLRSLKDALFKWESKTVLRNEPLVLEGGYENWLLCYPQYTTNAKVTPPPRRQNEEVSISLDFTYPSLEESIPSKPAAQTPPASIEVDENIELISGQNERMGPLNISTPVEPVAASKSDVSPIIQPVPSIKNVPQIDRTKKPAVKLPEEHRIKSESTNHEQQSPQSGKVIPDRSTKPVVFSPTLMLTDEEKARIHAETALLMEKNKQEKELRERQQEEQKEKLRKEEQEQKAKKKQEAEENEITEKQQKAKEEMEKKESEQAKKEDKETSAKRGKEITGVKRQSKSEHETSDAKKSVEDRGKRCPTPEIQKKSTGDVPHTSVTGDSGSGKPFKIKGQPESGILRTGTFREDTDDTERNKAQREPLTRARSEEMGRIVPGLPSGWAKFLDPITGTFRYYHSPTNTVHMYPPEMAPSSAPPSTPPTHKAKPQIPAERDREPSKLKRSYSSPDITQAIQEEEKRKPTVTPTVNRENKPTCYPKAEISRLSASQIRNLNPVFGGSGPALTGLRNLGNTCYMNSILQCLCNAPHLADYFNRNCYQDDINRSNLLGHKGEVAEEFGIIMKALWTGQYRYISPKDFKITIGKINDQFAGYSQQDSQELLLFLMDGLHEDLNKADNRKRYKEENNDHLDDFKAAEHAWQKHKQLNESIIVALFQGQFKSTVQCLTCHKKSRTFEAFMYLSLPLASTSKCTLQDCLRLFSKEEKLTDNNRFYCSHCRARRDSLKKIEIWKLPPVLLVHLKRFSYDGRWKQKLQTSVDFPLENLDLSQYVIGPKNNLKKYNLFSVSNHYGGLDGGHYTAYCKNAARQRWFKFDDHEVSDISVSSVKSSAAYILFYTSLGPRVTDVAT

## C=CC(=O)N1C/C(=C\c2ccc([N+](=O)[O-])cc2)C(=O)/C(=C/c2ccc([N+](=O)[O-])cc2)C1
Ataxin-3 (Homo sapiens)
  inhibition: Active
[1]
  inhibition: inactive
[2]
  inhibition: inactive
[3]
  inhibition: inactive
HUVEC
  Activity: Toxic
[4]
  inhibition: Active
[5]
  inhibition: Active
HeLa [6]
  inhibition: inactive
HeLa [7]
  inhibition: inactive
[8]
  inhibition: inactive
[9]
  inhibition: Active
[10]
  inhibition: Active
HeLa [11]
  inhibition: Active
[12]
  inhibition: inactive
HeLa [13]
  inhibition: Active
